Rows were chosen to be rich in hits. Some 2.1% of all compounds tested hit in one or more screens of this group.
bCat nuc transl – modulators of beta-catenin nuclear translocation, primary screen, imaging, HeLa cells, immunofluorescence, high-content; nuclear translocation activity, % at 5 µM; 190,000 compounds, 0.3% hits;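 active = nuclear translocation activity above 50% at 5 µM, with a well cell count of 50 or more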;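 also: per-cell ratio of nuclear to cytoplasmic median beta-catenin stain intensity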
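System: HeLa cells, endogenous beta-catenin; compound dosing: 5 µM primary single dose, 0.1% DMSO, 0.02–20 µM confirmation series; incubation: 24 h compound exposure at 37°C, 5% CO2; signal: beta-catenin immunofluorescence imaging with DAPI; evaluation: % activation, nuclear-to-cytoplasmic median beta-catenin signal ratio per cell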
Hsp70 activator – Hsp70 transcriptional activators, primary screen, cell-based, HeLa, Hsp70 promoter luciferase, luminescence, 10 µM | activation, % at 10 µM | 200,000 compounds, 0.04% hits | HeLa Hsp70 promoter luciferase reporter; scaled: vehicle 0, proteasome-inhibitor control 100%;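 active = activation above the mean across all tested compounds plus 3 SD, cutoff set per campaign, cut at about 5.5% in these data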
Dynein cargo inh – inhibitors of GR-EGFP nuclear translocation, primary screen, dynein cargo transport inhibitor project, imaging, high-content, 3617.4 mouse cells | z-score, hits read low | AID 1381, 2008 | test concentration mostly 20 µM; stimulated with dexamethasone, 1 µM; hits give low values | 220,000 compounds, 0.47% hits;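 active = plate z-score of nuclear minus cytoplasmic receptor signal below a set negative limit, without overly bright fluorescence or cell loss, cut at about -3.5 in these data, passing the limit was not always enough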;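 also: z-score of nuclear minus cytoplasmic ring GR-EGFP intensity difference per well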
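medium = tetracycline-free induction medium containing charcoal-stripped FBS | probe or stimulus = dexamethasone, 1.0 µM final | timing = 48 h induction, then 1 h compound, then 30 min agonist, 37 °C | detection = automated 10x imaging of fixed Hoechst-stained cells | read-out basis = nuclear versus cytoplasmic GR-EGFP signal, averaged per well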
Autophagy HCS – autophagy modulators in MEF cells, primary screen, imaging, high-content, MEF GFP-LC3 | 190,000 compounds, 0.98% hits | calls only at 10 µM (by protocol) | MEF GFP-LC3 puncta imaging; test concentration mostly 10 µM | AID 463193, 2010;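 active = percentage of spot-positive cells more than 3 SD above its plate mean, without a fluorescence outlier flag or 80% toxicity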
MT stabilize HCS – microtubule stabilizers in HeLa cells, primary screen, imaging, high-content imaging. HeLa tubulin immunostaining HCS, 24 h; share of cells brighter than vehicle mean+2SD. % tubulin-high responders, % at 10 µM. 200,000 compounds, 0.83% hits. AID 2205, 2009;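 active = plate Z-score above 3 for both tubulin-high and condensed-nucleus cell shares, with cell loss under 80%, at 10 µM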;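 also: anti alpha tubulin signal scored within the nucleus-defined area of each cell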
A number is an active result; . = inactive; / = no result given; + = active, no number.

SMILES	bCat nuc transl	Hsp70 activator	Dynein cargo inh	Autophagy HCS	MT stabilize HCS
Cc1cc(C)nc(NS(=O)(=O)c2ccc(NC(=O)c3ccc4c(c3)OCCO4)cc2)n1	.	.	.	.	.
Cc1cccc2sc(NC(=O)C3CCCN(S(=O)(=O)c4cccc5nonc45)C3)nc12 (stereo not drawn)	.	.	.	+	.
COc1ccc(NC(=O)Cc2ccccc2)cn1	.	.	.	.	.
CCOC(=O)Nc1nc(-c2ccccc2)c(C(=O)c2ccc(Cl)cc2)s1	182	.	.	.	.
CC(=O)OCCCNc1cc(Sc2nc3ccccc3s2)c2nonc2c1[N+](=O)[O-]	.	.	.	.	.
COc1ccc(C2C(CC(=O)O)=C(O)C(=O)N2c2ccccc2)cc1 (stereo not drawn)	.	.	.	.	.
CCOC(=O)c1sc(S(C)=O)c2c1CCc1conc1-2 (stereo not drawn)	.	/	.	/	/
CNc1nc2cccnc2s1	.	/	.	/	/
COc1ccc(C)cc1N1C(=N)/C(=C2/Nc3ccccc3S2)C(c2ccccc2)C1=O (stereo not drawn)	.	.	-3.6	.	.
CCOC(=O)c1ccccc1Nc1cn(C(C)=O)c2ccccc12	/	.	.	+	.
Cc1ccc(C2SCC(=O)N2Cc2cn3ccsc3n2)o1 (stereo not drawn)	.	.	.	+	.
CCc1nc2ccc(C(=O)O)cc2nc1CC	.	.	.	.	.
CC(CCc1ccccc1)NC(=O)CN1CCN(c2ccc(O)cc2)CC1 (stereo not drawn)	.	.	.	.	.
CCc1nnc(NC(=O)CSc2nnc3c(C)cc4c(C)ccc(C)c4n23)s1	63	.	.	.	20
O=C(c1cc(-c2cccnc2)nc2ccccc12)N1CCCc2ccccc21	.	.	.	.	13.9
O=[N+]([O-])c1cc(C(F)(F)F)cc([N+](=O)[O-])c1Sc1n[nH]c(C(F)(F)F)n1	.	/	.	/	/
COC(=O)CCSc1cc(NCCOC(C)=O)c([N+](=O)[O-])c2nonc12	.	.	.	.	.
CCc1nnc(NC(=O)CSc2nnc(COc3ccc(C)cc3)n2-c2ccccc2)s1	.	.	.	.	33
O=C(NCc1ccco1)C1CC(c2cc(C(F)(F)F)cc(C(F)(F)F)c2)=NO1 (stereo not drawn)	92.2	/	.	/	/
Cc1nc2c(C)cccc2cc1C(=O)N/N=C/c1cccc([N+](=O)[O-])c1	.	.	.	.	20
CC(C)CC(=O)Nc1ccc2c(c1)OCO2	.	.	.	+	.
Nc1c(C(=O)Nc2nccs2)sc2nc(-c3cccs3)cc(C(F)(F)F)c12	.	.	.	+	.
c1cn2cc(CN3CCOCC3)nc2s1	.	.	.	.	.
COc1ccc(C2Sc3nncn3N2Cc2ccc(C#N)cc2)cc1 (stereo not drawn)	.	.	.	+	.
CCOc1ccc(-c2nc(N)ncc2Oc2cccc(OC)c2)c(O)c1	/	.	.	.	8.2
SMILES	bCat nuc transl	Hsp70 activator	Dynein cargo inh	Autophagy HCS	MT stabilize HCS
CCOc1ccc(/C=C2\SC(=O)N(CCNC(=O)C3COc4ccccc4O3)C2=O)cc1OC (stereo not drawn)	.	.	.	.	.
Cn1nccc1-c1cc(Cl)cc(Cl)c1O	.	/	.	/	/
COc1cc(C(C[N+](=O)[O-])c2c(N)n(C)c(=O)n(C)c2=O)ccc1O (stereo not drawn)	.	.	.	.	.
Cc1onc(-c2ccccc2Cl)c1C(=O)Nc1sc2c(c1C#N)CCC2	.	.	.	.	.
COc1ccc(OC)c(C2C(C#N)=C(N)Oc3cc(N)ccc32)c1 (stereo not drawn)	.	.	.	.	.
CC1CCN(Cc2ccc(NC(=O)C3CCN(c4nnc(-n5cccc5)s4)CC3)cc2)CC1	.	.	.	+	.
Cn1cnc([N+](=O)[O-])c1NC(C)(C)C	/	.	.	.	.
C/C(N)=C(/C#N)C(=O)CSc1cc(C)c2cc(C)cc(C)c2n1	.	.	.	+	.
